Experimental findings from ChEMBL document CHEMBL2034822, “HPLC-ESIMS(n) profiling, isolation, structural elucidation, and evaluation of the antioxidant potential of phenolics from Paepalanthus geniculatus” (J Nat Prod, 2012) are described below.

The nature of data set [1]: Antioxidant activity against ABTS radical assessed as trolox equivalents by TEAC assay. The class given is functional. A digest of the protocol: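 ABTS radical cation diluted in PBS pH 7.4 to A734 0.70, equilibrated at 30 °C, then added to sample solutions in MeOH at 0.3, 0.5, 1 and 1.5 concentration. Inhibition of A734 versus MeOH blank, run in triplicate, plotted against concentration alongside Trolox standard. TEAC = Trolox concentration equivalent in capacity to 1 mM compound.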

Data set [2] deals with PC-3. Put plainly: Antioxidant activity in human PC3 cells assessed as decrease in t-BuOOH-induced ROS elevation at 1 to 10 uM incubated for 24 hrs prior to t-BuOOH-challenge measured after 30 mins by dichlorofluorescein-based flow cytometric analysis. The class given is functional, cell-based. Summed up: (§1)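 PC3 cells grown in DMEM with 2 mM L-glutamine, 10% heat-inactivated FBS and 1% pen/strep at 37 °C, then exposed to compound for 24 h. Exposed to 300 μM t-BuOOH for 30 min at 37 °C, washed, resuspended at 2 × 10^5 cells/ml in HBSS with 10 μM DCFH-DA for 20 min at 37 °C. DCF read by flow cytometry (FL1-H). Mean ± SEM of three experiments in triplicate; ANOVA with Bonferroni.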

Data set [3] concerns PC-3. Put plainly: Cytotoxicity against human PC3 cells. The class given is cell-based.
The subject of data set [4] is PC-3. The data set is described as follows: Antioxidant activity in human PC3 cells assessed as decrease in t-BuOOH-induced ROS elevation at 10 uM incubated for 24 hrs prior to t-BuOOH-challenge measured after 30 mins by dichlorofluorescein-based flow cytometric analysis. The class given is functional, cell-based. Summed up: as §1
For orientation: A flow cytometer gives signals particle by particle.

Calls of active or inactive are those of the source. No cut-off for these calls is given here.

In the case of `COc1cc2oc(-c3ccc(O)c(O)c3)c(O[C@@H]3O[C@H](CO[C@@H]4O[C@@H](C)[C@H](O)[C@@H](O)[C@H]4O)[C@@H](O)[C@H](O)[C@H]3O)c(=O)c2c(O)c1O`, the Activity in data set [1] is 1.54 mM; with PC-3 [3] it was “Non-toxic”. Moreover, in the data set with PC-3 [2], the result was inactive.

In the case of `COc1c(O)cc2oc(-c3ccc(O)cc3)c(O[C@@H]3O[C@H](COC(=O)[C@H]4[C@H](c5ccc(O)cc5)[C@H](C(=O)OC[C@H]5O[C@@H](Oc6c(-c7ccc(O)cc7)oc7cc(O)c(OC)c(O)c7c6=O)[C@H](O)[C@@H](O)[C@@H]5O)[C@H]4c4ccc(O)cc4)[C@@H](O)[C@H](O)[C@H]3O)c(=O)c2c1O` [GENICULATIN], the Activity is 0.738 mM in data set [1] and “Non-toxic” with PC-3 [3]. The outcome in the data set with PC-3 [2] was inactive.

With `O=c1c(O[C@@H]2O[C@H](CO)[C@@H](O)[C@H](O)[C@H]2O)c(-c2ccc(O)cc2)oc2cc(O)cc(O)c12`, in data set [1], the Activity is 1.18 mM.

As to `COc1c(O)cc2oc(-c3ccc(O)cc3)c(O[C@@H]3O[C@H](CO[C@@H]4O[C@@H](C)[C@H](O)[C@@H](OC(C)=O)[C@H]4OC(C)=O)[C@@H](O)[C@H](O)[C@H]3O)c(=O)c2c1O`, the figures for the Activity (in data set [1]; with PC-3 [3]) were 1.4 mM and “Non-toxic”, respectively. Further, the outcome in the data set with PC-3 [2] was inactive.

On to `COc1c(O)cc2oc(-c3ccc(O)c(O)c3)c(O[C@@H]3O[C@H](CO[C@@H]4O[C@@H](C)[C@H](O)[C@@H](O)[C@H]4OC(C)=O)[C@@H](O)[C@H](O)[C@H]3O)c(=O)c2c1O`, for which the Activity was 1.37 mM in data set [1] and “Non-toxic” in the data set on PC-3 [3]. Also, the outcome in the data set on PC-3 [2] was inactive.

For the molecule `COc1cc(O[C@H]2O[C@H](CO[C@@H]3O[C@H](CO)[C@@H](O)[C@@H](O)[C@H]3O)[C@@H](O)[C@H](O)[C@H]2O)c2c(O)c3c(=O)oc(C)cc3c(OC)c2c1`, the Activity is 0.57 mM in data set [1] and “Non-toxic” in the data set with PC-3 [3]. In the data set on PC-3 [2], the result was inactive.

Take `COc1c(O)cc2oc(-c3ccc(O)cc3)c(O[C@@H]3O[C@H](CO[C@@H]4O[C@@H](C)[C@H](O)[C@@H](O)[C@H]4OC(C)=O)[C@@H](O)[C@H](O)[C@H]3O)c(=O)c2c1O`: the Activity in data set [1] is 1 mM; with PC-3 [3], “Non-toxic”. In the data set on PC-3 [2], the outcome was inactive.

With `COc1c(O)cc2oc(-c3ccc(O)c(O)c3)c(O[C@@H]3O[C@H](CO[C@@H]4O[C@@H](C)[C@H](OC(C)=O)[C@@H](O)[C@H]4O)[C@@H](O)[C@H](O)[C@H]3O)c(=O)c2c1O`, the Activity in data set [1] is 2.16 mM; in the data set with PC-3 [3], “Non-toxic”. Besides, the result with PC-3 [4] was Active.

As for `COc1c(O)cc2oc(-c3ccc(O)cc3)c(O[C@@H]3O[C@H](CO[C@@H]4O[C@@H](C)[C@H](O)[C@@H](O)[C@H]4O)[C@@H](O)[C@H](O)[C@H]3O)c(=O)c2c1O`, the Activity in data set [1] is 2.06 mM; in the data set on PC-3 [3], “Non-toxic”. Moreover, the result with PC-3 [4] was Active.

As to `COc1c2cc(O)cc(O[C@@H]3O[C@H](CO)[C@@H](O)[C@H](O)[C@H]3O)c2c(O)c2c(=O)oc(C)cc12`, the Activity in data set [1] is 0.898 mM; with PC-3 [3], “Non-toxic”. In the data set with PC-3 [2], the result was inactive.

As to `COc1c(O)cc2oc(-c3ccc(O)cc3)c(O[C@@H]3O[C@H](CO)[C@@H](O)[C@H](O)[C@H]3O[C@@H]3O[C@@H](C)[C@H](O)[C@@H](O)[C@H]3O)c(=O)c2c1O`, the Activity in data set [1] was 1.53 mM; in the data set with PC-3 [3], “Non-toxic”. Further, the result in the data set on PC-3 [2] was inactive.

`COc1c(O)cc2oc(-c3ccc(O)cc3)c(O[C@@H]3O[C@H](CO[C@@H]4O[C@@H](C)[C@H](OC(C)=O)[C@@H](O)[C@H]4O)[C@@H](O)[C@H](O)[C@H]3O)c(=O)c2c1O`: the Activity in data set [1] was 0.968 mM; with PC-3 [3] it was “Non-toxic”. The outcome with PC-3 [2] was inactive.

`COc1c(O)cc2oc(-c3ccc(O)c(O)c3)c(O[C@@H]3O[C@H](CO[C@@H]4O[C@@H](C)[C@H](O)[C@@H](O)[C@H]4O)[C@@H](O)[C@H](O)[C@H]3O)c(=O)c2c1O`: the Activity is 2.02 mM in data set [1] and “Non-toxic” in the data set on PC-3 [3]. Besides, the result in the data set with PC-3 [4] was Active.

Take `COc1c(O)cc2oc(-c3ccc(O)c(O)c3)c(O[C@@H]3O[C@H](CO[C@@H]4O[C@@H](C)[C@H](OC(C)=O)[C@@H](O)[C@H]4OC(C)=O)[C@@H](O)[C@H](O)[C@H]3O)c(=O)c2c1O`: the Activity in data set [1] was 1.21 mM; with PC-3 [3], “Non-toxic”. Moreover, in the data set on PC-3 [2], the outcome was inactive.

Consider `COc1c2cc(O)cc(O[C@@H]3O[C@H](CO[C@@H]4O[C@H](CO)[C@@H](O)[C@H](O)[C@H]4O)[C@@H](O)[C@H](O)[C@H]3O)c2c(O)c2c(=O)oc(C)cc12`, for which the Activity in data set [1] is 1.04 mM; in the data set on PC-3 [3] it was “Non-toxic”. Besides, the result with PC-3 [2] was inactive.

Regarding `O=c1c(O[C@@H]2O[C@H](CO)[C@@H](O)[C@H](O)[C@H]2O)c(-c2ccc(O)c(O)c2)oc2cc(O)cc(O)c12`, the Activity in data set [1] was 1.78 mM.

In the case of `O=c1c(O)c(-c2ccc(O)c(O)c2)oc2cc(O)cc(O)c12`, the Activity in data set [1] worked out at 1.87 mM.

With `COc1c(O)cc2oc(-c3ccc(O)cc3)c(O[C@@H]3O[C@H](CO)[C@@H](O)[C@H](O)[C@H]3O)c(=O)c2c1O`, the Activity is 1.27 mM in data set [1] and “Non-toxic” with PC-3 [3]. The result with PC-3 [2] was inactive.

Regarding `COc1cc(/C=C/C(=O)OC[C@H]2O[C@@H](Oc3c(-c4ccc(O)cc4)oc4cc(O)c(OC)c(O)c4c3=O)[C@H](O)[C@@H](O)[C@@H]2O)ccc1O`, the Activity was 0.984 mM in data set [1] and “Non-toxic” with PC-3 [3]. Besides, the result in the data set with PC-3 [2] was inactive.

`COc1c(O)cc2oc(-c3ccc(O)c(O)c3)c(O[C@@H]3O[C@H](CO)[C@@H](O)[C@H](O)[C@H]3O)c(=O)c2c1O`: the Activity in data set [1] was 0.525 mM; with PC-3 [3] it was “Non-toxic”. In the data set on PC-3 [2], the result was inactive.

`COc1cc(O[C@H]2O[C@H](CO[C@H]3O[C@H](CO)[C@@H](O)[C@H](O)[C@H]3O)[C@@H](O)[C@H](O)[C@H]2O)c2c(O)c3c(=O)oc(C)cc3c(OC)c2c1`: the figures for the Activity (in data set [1]; with PC-3 [3]) were 0.706 mM and “Non-toxic”, respectively. In addition, the result in the data set on PC-3 [2] was inactive.

As to `COc1c(O)cc2oc(-c3ccc(O)cc3)c(O[C@@H]3O[C@H](COC(=O)/C=C/c4ccc(O)cc4)[C@@H](O)[C@H](O)[C@H]3O)c(=O)c2c1O`, the Activity in data set [1] is 1.28 mM; in the data set on PC-3 [3], “Non-toxic”. In the data set on PC-3 [2], the result was inactive.
